Reference: ChEMBL document CHEMBL2176978, “Fragment-based discovery of bromodomain inhibitors part 2: optimization of phenylisoxazole sulfonamides” (J Med Chem, 2012)
Converted amounts (≈) assume the structure as drawn.

Columns and labels:
[1] = target: Bromodomain adjacent to zinc finger domain protein 2B (Homo sapiens) (UniProt Q9UIF8); assay: Inhibition of His6FLAG-tagged BAZ2B expressed in Escherichia coli assessed as change in melting temperature at 100 uM by thermal shift assay
In short: (§1)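 Thermal melt: protein heated with or without 100 μM compound, at least duplicate; Sypro orange at 1:1000 in PBS with 10% glycerol; ramp 1 °C/min, fluorescence read every 0.5 °C; ΔTm reported.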

[2] = Solubility of the compound at pH 7; type: physicochemical; conditions: buffer
[3] = target: CREB-binding protein (Homo sapiens) (UniProt Q92793); assay: Inhibition of His6FLAG-tagged CREBBP expressed in Escherichia coli assessed as change in melting temperature at 100 uM by thermal shift assay; in short: as §1
[4] = target: PH-interacting protein (Homo sapiens) (UniProt Q8WWQ0); assay: Inhibition of His6FLAG-tagged PHIP-BD2 expressed in Escherichia coli assessed as change in melting temperature at 100 uM by thermal shift assay; in short: as §1
[5] = target: T1, E3 ubiquitin-protein ligase TRIM33 (Homo sapiens) (UniProt Q9UPN9); assay: Inhibition of His6FLAG-tagged TRIM33 isoform B expressed in Escherichia coli assessed as change in melting temperature at 100 uM by thermal shift assay; in short: as §1
T1 sequence (whole entry): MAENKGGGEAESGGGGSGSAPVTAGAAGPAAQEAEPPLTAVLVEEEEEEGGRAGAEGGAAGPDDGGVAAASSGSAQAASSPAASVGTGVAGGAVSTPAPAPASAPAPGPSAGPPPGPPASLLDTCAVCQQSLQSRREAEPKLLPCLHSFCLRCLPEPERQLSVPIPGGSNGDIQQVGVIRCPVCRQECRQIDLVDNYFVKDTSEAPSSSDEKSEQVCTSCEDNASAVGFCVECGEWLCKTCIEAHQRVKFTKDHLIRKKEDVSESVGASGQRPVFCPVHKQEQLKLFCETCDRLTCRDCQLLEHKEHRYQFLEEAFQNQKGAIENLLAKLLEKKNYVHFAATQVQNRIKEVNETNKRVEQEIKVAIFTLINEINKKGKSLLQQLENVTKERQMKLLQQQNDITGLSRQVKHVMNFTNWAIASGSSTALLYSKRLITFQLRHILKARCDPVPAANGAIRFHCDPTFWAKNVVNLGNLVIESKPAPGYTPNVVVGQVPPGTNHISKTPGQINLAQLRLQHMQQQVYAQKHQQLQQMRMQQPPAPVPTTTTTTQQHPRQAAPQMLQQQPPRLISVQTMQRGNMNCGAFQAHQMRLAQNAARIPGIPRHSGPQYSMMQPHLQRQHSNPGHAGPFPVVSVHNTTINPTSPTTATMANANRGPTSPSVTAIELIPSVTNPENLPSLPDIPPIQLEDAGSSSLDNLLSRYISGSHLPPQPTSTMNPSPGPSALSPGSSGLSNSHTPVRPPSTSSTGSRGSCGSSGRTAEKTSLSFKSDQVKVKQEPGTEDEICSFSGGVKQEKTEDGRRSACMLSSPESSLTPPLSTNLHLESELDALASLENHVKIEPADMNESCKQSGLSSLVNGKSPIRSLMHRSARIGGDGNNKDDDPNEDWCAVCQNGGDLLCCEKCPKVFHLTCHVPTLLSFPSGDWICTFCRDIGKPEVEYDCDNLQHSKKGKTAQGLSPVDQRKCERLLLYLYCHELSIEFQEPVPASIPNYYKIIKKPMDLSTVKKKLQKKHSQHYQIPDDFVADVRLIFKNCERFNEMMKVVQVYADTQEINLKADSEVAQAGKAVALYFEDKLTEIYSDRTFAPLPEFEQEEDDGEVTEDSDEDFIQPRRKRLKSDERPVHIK

[6] = Solubility of the compound at pH 5; type: physicochemical; conditions: buffer
[7] = target: T2, ATPase family AAA domain-containing protein 2B (Homo sapiens) (UniProt Q9ULI0); assay: Inhibition of His6FLAG-tagged ATD2B expressed in Escherichia coli assessed as change in melting temperature at 100 uM by thermal shift assay; in short: as §1
T2 sequence (whole entry): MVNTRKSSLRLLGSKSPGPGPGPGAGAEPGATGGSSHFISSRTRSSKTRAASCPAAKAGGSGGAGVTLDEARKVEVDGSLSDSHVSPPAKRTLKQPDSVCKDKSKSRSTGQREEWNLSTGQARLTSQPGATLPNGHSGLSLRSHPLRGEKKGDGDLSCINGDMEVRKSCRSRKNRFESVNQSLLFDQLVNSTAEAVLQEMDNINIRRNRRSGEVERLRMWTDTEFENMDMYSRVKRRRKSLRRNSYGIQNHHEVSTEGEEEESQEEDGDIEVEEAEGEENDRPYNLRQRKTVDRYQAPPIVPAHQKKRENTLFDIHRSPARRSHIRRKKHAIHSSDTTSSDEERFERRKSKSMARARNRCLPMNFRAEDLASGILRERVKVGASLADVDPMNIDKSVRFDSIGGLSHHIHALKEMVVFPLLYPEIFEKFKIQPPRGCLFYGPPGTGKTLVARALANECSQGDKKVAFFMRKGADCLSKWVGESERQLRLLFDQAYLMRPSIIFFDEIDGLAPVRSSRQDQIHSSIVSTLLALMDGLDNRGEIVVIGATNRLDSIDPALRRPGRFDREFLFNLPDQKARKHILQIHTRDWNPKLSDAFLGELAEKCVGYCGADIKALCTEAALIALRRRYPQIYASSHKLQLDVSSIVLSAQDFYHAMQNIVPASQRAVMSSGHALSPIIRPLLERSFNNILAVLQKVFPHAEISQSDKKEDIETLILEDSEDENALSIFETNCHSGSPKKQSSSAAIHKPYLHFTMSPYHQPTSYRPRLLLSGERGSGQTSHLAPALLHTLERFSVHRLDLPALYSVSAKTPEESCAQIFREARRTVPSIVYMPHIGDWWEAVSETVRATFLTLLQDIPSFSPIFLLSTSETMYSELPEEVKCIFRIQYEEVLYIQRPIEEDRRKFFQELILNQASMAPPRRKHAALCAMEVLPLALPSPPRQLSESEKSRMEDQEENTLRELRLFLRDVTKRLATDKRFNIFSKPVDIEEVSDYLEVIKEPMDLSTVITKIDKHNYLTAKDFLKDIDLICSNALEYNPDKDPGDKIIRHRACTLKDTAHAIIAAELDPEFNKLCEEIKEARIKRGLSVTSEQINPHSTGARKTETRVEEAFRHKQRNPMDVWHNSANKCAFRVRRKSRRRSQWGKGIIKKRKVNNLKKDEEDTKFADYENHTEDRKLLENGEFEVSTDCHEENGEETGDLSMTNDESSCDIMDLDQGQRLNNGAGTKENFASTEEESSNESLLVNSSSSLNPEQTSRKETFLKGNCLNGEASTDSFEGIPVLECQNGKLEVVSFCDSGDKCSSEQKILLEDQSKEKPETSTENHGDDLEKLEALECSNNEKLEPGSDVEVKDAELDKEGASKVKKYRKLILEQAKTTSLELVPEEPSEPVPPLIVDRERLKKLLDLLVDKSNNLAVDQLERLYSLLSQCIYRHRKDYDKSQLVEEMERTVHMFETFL

CREB-binding protein (Homo sapiens), sequence (Q92793 2-2442 limits assumed): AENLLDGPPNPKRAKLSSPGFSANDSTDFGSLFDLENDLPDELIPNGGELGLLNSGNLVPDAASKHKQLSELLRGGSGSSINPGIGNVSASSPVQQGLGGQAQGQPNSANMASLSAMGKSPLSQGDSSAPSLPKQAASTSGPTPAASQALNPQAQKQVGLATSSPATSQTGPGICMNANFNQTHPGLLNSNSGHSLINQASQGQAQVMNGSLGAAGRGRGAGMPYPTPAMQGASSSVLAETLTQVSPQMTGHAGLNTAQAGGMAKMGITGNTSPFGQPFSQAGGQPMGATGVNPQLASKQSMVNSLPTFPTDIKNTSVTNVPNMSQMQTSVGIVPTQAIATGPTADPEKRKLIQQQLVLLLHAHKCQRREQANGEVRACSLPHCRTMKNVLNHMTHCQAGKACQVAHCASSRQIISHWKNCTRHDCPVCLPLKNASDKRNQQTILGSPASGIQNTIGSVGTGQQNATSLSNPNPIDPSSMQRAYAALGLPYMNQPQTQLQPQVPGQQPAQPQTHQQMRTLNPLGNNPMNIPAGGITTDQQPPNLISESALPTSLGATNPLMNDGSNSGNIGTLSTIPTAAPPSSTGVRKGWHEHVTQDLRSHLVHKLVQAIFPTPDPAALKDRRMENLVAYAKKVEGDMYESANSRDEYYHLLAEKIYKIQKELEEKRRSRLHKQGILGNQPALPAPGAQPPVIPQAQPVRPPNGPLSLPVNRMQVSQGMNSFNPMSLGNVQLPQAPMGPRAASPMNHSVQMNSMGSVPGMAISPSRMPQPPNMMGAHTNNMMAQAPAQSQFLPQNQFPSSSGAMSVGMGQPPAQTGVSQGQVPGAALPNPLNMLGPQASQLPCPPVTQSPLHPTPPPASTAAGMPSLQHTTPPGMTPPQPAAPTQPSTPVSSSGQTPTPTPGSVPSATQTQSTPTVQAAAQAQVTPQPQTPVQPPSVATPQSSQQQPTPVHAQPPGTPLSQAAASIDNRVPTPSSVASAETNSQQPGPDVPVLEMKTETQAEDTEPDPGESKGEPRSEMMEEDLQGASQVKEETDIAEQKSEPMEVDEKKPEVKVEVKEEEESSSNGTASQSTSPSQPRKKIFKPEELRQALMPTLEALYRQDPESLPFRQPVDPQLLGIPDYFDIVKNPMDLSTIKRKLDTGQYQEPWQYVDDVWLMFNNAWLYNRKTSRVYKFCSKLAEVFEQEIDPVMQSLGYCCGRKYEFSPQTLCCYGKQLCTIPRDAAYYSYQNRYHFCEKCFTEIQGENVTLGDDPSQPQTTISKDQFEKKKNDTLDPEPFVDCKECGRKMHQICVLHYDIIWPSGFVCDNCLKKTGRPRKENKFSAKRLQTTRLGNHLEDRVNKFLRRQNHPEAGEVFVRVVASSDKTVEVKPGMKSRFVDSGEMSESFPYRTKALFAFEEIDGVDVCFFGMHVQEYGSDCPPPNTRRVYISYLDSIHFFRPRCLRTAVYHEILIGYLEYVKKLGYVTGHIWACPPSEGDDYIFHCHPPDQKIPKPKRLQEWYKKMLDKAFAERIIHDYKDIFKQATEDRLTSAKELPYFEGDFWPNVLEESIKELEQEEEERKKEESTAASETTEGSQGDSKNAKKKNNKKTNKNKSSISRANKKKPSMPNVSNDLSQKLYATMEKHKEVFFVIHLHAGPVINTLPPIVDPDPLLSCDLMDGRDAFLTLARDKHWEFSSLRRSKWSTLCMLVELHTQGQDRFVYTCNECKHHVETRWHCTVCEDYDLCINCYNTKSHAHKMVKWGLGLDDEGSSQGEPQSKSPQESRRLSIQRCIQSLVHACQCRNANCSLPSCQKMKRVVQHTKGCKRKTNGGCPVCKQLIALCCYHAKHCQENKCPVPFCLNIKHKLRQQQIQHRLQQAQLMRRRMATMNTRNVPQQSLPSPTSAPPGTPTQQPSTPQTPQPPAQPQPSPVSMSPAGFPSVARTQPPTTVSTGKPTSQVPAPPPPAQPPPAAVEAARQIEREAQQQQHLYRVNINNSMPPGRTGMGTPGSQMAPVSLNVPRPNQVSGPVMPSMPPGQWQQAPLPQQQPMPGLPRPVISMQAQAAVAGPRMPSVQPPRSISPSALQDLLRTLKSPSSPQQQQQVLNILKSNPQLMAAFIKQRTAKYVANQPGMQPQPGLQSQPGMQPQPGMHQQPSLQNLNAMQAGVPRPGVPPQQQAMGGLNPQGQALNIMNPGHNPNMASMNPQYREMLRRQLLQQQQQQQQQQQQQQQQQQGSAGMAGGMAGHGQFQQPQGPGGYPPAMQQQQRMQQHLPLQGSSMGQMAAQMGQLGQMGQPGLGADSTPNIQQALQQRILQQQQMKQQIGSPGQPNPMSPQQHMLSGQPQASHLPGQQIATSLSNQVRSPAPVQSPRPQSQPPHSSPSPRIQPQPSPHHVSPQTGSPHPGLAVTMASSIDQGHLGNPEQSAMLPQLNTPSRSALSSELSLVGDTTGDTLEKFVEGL
Bromodomain adjacent to zinc finger domain protein 2B (Homo sapiens), sequence (Q9UIF8 whole entry, the tested form may be a part): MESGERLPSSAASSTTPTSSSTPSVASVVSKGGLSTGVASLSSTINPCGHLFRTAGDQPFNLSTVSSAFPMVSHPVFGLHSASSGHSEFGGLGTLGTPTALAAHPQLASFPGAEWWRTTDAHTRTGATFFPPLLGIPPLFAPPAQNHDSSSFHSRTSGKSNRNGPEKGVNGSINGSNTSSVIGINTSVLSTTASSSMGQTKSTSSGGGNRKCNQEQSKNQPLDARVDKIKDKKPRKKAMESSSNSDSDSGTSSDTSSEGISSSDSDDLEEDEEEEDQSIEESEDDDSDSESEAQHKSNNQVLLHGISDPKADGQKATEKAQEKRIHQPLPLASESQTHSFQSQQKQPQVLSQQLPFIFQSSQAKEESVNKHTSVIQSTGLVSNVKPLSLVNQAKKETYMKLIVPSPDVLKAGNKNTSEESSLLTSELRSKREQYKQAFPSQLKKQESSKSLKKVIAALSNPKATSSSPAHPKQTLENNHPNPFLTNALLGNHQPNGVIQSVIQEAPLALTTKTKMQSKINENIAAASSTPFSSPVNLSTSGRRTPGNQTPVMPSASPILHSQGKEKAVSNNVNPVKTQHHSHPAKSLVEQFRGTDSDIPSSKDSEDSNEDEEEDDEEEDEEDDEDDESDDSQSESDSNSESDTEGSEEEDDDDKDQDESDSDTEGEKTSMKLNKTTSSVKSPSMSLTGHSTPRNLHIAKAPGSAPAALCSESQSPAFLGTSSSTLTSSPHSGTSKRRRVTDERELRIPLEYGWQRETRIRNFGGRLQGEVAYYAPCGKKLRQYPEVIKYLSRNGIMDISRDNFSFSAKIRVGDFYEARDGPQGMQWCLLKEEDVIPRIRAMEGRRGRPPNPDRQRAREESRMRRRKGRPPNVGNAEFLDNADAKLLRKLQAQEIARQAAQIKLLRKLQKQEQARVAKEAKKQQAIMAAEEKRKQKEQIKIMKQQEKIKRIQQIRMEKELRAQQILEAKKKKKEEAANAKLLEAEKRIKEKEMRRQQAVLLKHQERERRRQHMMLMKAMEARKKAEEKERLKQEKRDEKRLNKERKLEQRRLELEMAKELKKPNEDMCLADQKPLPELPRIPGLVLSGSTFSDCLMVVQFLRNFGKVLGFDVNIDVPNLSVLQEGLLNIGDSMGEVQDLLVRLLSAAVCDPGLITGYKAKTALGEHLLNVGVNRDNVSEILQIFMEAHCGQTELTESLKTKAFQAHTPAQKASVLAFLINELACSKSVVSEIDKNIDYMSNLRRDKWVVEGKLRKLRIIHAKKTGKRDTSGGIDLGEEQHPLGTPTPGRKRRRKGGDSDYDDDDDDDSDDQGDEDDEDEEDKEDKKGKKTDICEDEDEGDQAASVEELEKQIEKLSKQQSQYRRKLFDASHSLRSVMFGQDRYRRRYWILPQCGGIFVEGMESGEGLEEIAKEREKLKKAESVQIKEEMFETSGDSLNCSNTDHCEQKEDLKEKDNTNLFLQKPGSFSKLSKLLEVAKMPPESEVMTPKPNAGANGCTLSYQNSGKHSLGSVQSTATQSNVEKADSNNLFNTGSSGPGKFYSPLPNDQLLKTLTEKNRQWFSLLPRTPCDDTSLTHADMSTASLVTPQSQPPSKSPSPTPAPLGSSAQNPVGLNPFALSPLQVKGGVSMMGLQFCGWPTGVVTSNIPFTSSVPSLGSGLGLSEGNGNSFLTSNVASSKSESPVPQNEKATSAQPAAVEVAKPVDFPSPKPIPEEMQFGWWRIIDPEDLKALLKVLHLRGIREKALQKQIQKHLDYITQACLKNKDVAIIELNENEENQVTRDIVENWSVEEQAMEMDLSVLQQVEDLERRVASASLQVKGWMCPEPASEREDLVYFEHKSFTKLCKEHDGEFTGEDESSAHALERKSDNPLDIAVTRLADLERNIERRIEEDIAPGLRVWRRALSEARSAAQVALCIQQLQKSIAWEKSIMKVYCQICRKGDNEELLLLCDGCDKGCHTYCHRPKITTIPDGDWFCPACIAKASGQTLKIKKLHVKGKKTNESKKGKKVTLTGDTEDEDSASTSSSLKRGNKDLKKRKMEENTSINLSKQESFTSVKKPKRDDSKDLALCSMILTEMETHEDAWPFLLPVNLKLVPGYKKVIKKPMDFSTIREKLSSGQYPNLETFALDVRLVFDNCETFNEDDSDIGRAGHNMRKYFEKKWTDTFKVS

Row | ΔTm [1] [°C] | solubility [2] [µg/mL] | ΔTm [3] [°C] | ΔTm [4] [°C] | ΔTm [5] [°C] | solubility [6] [µg/mL] | ΔTm [7] [°C] | Structure (SMILES)
1 | < 1 | < 1 | < 1 | < 1 | < 1 | < 1 | < 1 | Cc1ccc(-c2c(C)noc2C)cc1S(=O)(=O)NC1CCCC1
2 | < 1 | 210 (≈ 453 µM) | 1.5 | < 1 | < 1 | 1120 (≈ 2430 µM) | < 1 | Cc1noc(C)c1-c1ccc(OCCCN2CCOCC2)c(S(=O)(=O)NC2CCCC2)c1
